This is an account of results in ChEMBL document CHEMBL3352009, “Glucopyranosylidene-spiro-iminothiazolidinone, a new bicyclic ring system: synthesis, derivatization, and evaluation for inhibition of glycogen phosphorylase by enzyme kinetic and crystallographic methods” (Bioorg Med Chem, 2014).

Structures are written as SMILES. Active and inactive are the calls of the source. The rule behind the calls is not given here.

The target of one assay is T1, Glycogen phosphorylase, muscle form (Oryctolagus cuniculus, UniProt P00489).
T1 sequence (P00489 whole entry): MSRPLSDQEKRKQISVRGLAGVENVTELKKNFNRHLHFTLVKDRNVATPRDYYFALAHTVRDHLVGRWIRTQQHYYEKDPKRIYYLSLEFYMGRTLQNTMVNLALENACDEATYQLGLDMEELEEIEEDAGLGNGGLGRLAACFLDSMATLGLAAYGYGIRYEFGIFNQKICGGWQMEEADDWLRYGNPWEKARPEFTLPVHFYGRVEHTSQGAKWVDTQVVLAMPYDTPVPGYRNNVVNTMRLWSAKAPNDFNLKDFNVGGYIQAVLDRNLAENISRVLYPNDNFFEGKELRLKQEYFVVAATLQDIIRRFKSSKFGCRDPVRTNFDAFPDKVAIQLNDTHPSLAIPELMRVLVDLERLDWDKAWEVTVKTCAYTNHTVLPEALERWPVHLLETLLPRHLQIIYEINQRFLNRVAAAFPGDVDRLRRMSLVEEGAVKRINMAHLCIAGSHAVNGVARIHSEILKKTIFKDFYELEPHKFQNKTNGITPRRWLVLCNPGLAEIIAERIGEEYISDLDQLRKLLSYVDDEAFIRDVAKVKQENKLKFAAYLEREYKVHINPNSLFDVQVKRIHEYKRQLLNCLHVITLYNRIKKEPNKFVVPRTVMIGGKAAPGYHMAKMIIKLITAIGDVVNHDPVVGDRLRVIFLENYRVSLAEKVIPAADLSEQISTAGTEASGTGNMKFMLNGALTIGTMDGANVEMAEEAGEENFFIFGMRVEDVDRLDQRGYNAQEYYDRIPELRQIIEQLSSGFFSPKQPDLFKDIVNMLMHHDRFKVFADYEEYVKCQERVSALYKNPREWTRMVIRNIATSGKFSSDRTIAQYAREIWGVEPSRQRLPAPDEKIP
Nature of the assay: Inhibition of rabbit muscle glycogen phosphorylase b at pH 6.8 assessed as inorganic phosphate release. Summed up:
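Rabbit muscle glycogen phosphorylase b; activity followed by inorganic phosphate release at pH 6.8. Inhibition constants reported as Ki, with part of the values derived from IC50 via the Cheng-Prusoff relation Ki = IC50/(1 + [S]/Km).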
For `O=C(/N=C1/NC(=O)[C@]2(O[C@H](CO)[C@@H](O)[C@H](O)[C@H]2O)S1)c1ccc2ccccc2c1`, the Ki (as a rule, a measure of affinity in units of concentration, obtained from inhibition or displacement) was determined as 10 µM.
As to `O=C(/N=C1/NC(=O)[C@]2(O[C@H](CO)[C@@H](O)[C@H](O)[C@H]2O)S1)c1ccccc1`, the Ki was determined as 9 µM.
The same measure, in the same setting: under `N=C1NC(=O)[C@]2(O[C@H](CO)[C@@H](O)[C@H](O)[C@H]2O)S1` stands 24 µM.
For the compound `O=C1N/C(=N/S(=O)(=O)c2ccc3ccccc3c2)S[C@@]12O[C@H](CO)[C@@H](O)[C@H](O)[C@H]2O`, the Ki was 153 µM.
On to `O=C1N/C(=N/S(=O)(=O)c2ccccc2)S[C@@]12O[C@H](CO)[C@@H](O)[C@H](O)[C@H]2O`, for which the Ki stood at 143 µM.
With `Cc1ccc(C(=O)/N=C2/NC(=O)[C@]3(O[C@H](CO)[C@@H](O)[C@H](O)[C@H]3O)S2)cc1`, the inhibition constant (Ki) worked out at 35 µM.
As for `O=C1N/C(=N/S(=O)(=O)c2cccc3ccccc23)S[C@@]12O[C@H](CO)[C@@H](O)[C@H](O)[C@H]2O`, the Ki came out at 29 µM.
Still for that read-out and setting: for `Cc1ccc(S(=O)(=O)/N=C2/NC(=O)[C@]3(O[C@H](CO)[C@@H](O)[C@H](O)[C@H]3O)S2)cc1` the value was 63 µM.
In the case of `CC(C)(C)C(=O)/N=C1/NC(=O)[C@]2(O[C@H](CO)[C@@H](O)[C@H](O)[C@H]2O)S1`, the inhibition constant (Ki) was determined as 137 µM.
Regarding `O=C(/N=C1/NC(=O)[C@]2(O[C@H](CO)[C@@H](O)[C@H](O)[C@H]2O)S1)c1cccc2ccccc12`, the Ki was 15 µM.

For the next assay, the target named is T2, Glycogen phosphorylase, muscle form (Oryctolagus cuniculus) (UniProt P00489).
T2 sequence (whole entry): T1 sequence (P00489 whole entry)
Nature of the assay: Inhibition of rabbit muscle glycogen phosphorylase b at pH 6.8 assessed as inorganic phosphate release at 1 mM.
As for `O=C1N2CCN=C2S[C@@]12O[C@H](CO)[C@@H](O)[C@H](O)[C@H]2O`, the inhibition (as a rule, the drop in the measured response relative to a control, in per cent) came out at 48%.
Turning to `O=C1N2CCCN=C2S[C@@]12O[C@H](CO)[C@@H](O)[C@H](O)[C@H]2O`, the inhibition result is “inactive”.
